From ChEMBL document CHEMBL2331390, “Telomere shortening and cell senescence induced by perylene derivatives in A549 human lung cancer cells” (Bioorg Med Chem, 2013)
The source made the active and inactive calls. The rule behind the calls is not given here.

How the values were obtained:
A549 [1] = assay: Binding affinity to human TERT promoter DNA sequence in human A549 cells assessed as telomere restriction fragment length at 0.8 uM after 30 days by TeloTAGGG-based chemiluminescence assay (reference value: 3.3 kb); type: cell-based
Method in brief: (§1)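 Genomic DNA from A549 cells kept long-term with 0.4 or 0.8 μM compound (medium changed every 3 days, replated every 6 days). DNA isolated with DNAzol. 2 µg digested with RsaI/HinfI, run on 0.8% agarose, Southern-blotted, hybridized with DIG-labeled telomeric probe, anti-DIG alkaline phosphatase, chemiluminescence. Mean TRF = Σ(ODi)/Σ(ODi/Li).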

A549 [2] = assay: Antiproliferative activity against human A549 cells assessed as decrease in cell viability at 0.8 uM after 78 days relative to control; type: functional, cell-based
Method in brief: (§2)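 A549 cells (1.5×10^5) seeded in RPMI 1640 + 10% FBS with 0.4 or 0.8 μM perylene or medium only. Medium changed every 3 days. Every 6 days, at confluence, cells were trypsinized, counted by hemocytometer and replated at 1.5×10^5. Population doublings n = (log Pn − log P0)/log 2, cumulated against time. Three independent experiments.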

A549 [3] = assay: Cytotoxicity against human A549 cells assessed as reduction in colony formation incubated for 30 days followed by subculturing in compound-free medium measured after 14 days by crystal violet staining method; type: functional, cell-based
Method in brief: (§3)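 A549 cells from the long-term culture (0.4 or 0.8 μM, medium changed every 3 days, replated every 6 days) were collected on the stated day. 2×10^3 cells seeded per 10-cm dish, fed every 4-5 days. Colonies stained with crystal violet after 14 days and counted; expressed as % of control. Controls under 25 colonies excluded. Three independent experiments.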

A549 [4] = assay: Binding affinity to human TERT promoter DNA sequence in human A549 cells assessed as telomere restriction fragment length at 0.4 uM after 78 days by TeloTAGGG-based chemiluminescence assay (reference value: 3.4 kb); type: cell-based; method in brief: as §1
A549 [5] = assay: Cytotoxicity against human A549 cells assessed as colony formation at 0.4 uM incubated for 78 days followed by subculturing in compound-free medium measured after 14 days by crystal violet staining method relative to control; type: functional; method in brief: as §3
Homo sapiens [6] = species: Homo sapiens; assay: Binding affinity to human telomeric 5'-AGATAGTTAGGGTTAGGGTTAGGGTTAGGGTT-3' DNA assessed as induction of intramoleculsr G-quadruplex formation after 10 hrs by PAGE analysis
Method in brief: (§4)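 FAM-labeled G-rich strand (2 µM) and complementary C-rich strand (2 µM) with compound in 10 mM Tris-HCl pH 7.4, 100 mM KCl. Heated to 95 °C for 5 min, slowly cooled to 55 °C, held 10 h, then cooled to 4 °C. Duplex vs G-quadruplex resolved on 16% native PAGE with 50 mM KCl (4 °C, 350 V, 10 h) and fluorescence-imaged.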

A549 [7] = assay: Cytotoxicity against human A549 cells assessed as colony formation at 0.8 uM incubated for 78 days followed by subculturing in compound-free medium measured after 14 days by crystal violet staining method relative to control; type: functional; method in brief: as §3
A549 [8] = assay: Cytotoxicity against human A549 cells assessed as colony formation at 0.4 uM incubated for 30 days followed by subculturing in compound-free medium measured after 14 days by crystal violet staining method relative to control; type: functional; method in brief: as §3
A549 [9] = assay: Binding affinity to human TERT promoter DNA sequence in human A549 cells assessed as telomere restriction fragment length at 0.8 uM after 6 days by TeloTAGGG-based chemiluminescence assay (reference value: 3.4 kb); type: cell-based; method in brief: as §1
A549 [10] = assay: Binding affinity to human TERT promoter DNA sequence in human A549 cells assessed as inhibition of telomerase-mediated MTS primer extension after 24 hrs by fluorescence-based TRAP assay; type: cell-based
Method in brief: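 A549 cells exposed to compound for 24 h, lysed in CHAPS buffer, protein measured by Bradford. 6 µg lysate protein used as telomerase source in fluorescent TRAP with MTS primer (no G-quadruplex motif), with no phenol-chloroform step. FAM-primer PCR, native PAGE, fluorescence quantified. Mean ± SD of three experiments.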

A549 [11] = assay: Binding affinity to human TERT promoter DNA sequence in human A549 cells assessed as telomere restriction fragment length at 0.4 uM after 6 days by TeloTAGGG-based chemiluminescence assay (reference value: 3.4 kb); type: cell-based; method in brief: as §1
A549 [12] = assay: Cytotoxicity against human A549 cells assessed as colony formation at 0.8 uM incubated for 30 days followed by subculturing in compound-free medium measured after 14 days by crystal violet staining method relative to control; type: functional; method in brief: as §3
A549 [13] = assay: Induction of senescence in human A549 cells assessed as increase in beta-galactosidase activity at 0.4 to 0.8 uM incubated for 78 days followed by subculturing on compound-free medium measured after 48 hrs by fluorescence microscopic analysis; type: functional, cell-based
Method in brief: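 A549 cells from the long-term treatment replated and grown 48 h. Fixed in 2% formaldehyde/0.2% glutaraldehyde for 5 min at RT. Stained overnight with 1 mg/ml X-gal in pH 6 citrate/phosphate buffer with 5 mM ferro/ferricyanide, 150 mM NaCl, 2 mM MgCl2. Enlarged blue cells scored by microscopy.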

A549 [14] = assay: Antiproliferative activity against human A549 cells assessed as decrease in population doubling at 0.4 uM after 78 days; type: functional, cell-based; method in brief: as §2
A549 [15] = assay: Cytotoxicity against human A549 cells assessed as colony formation at 0.4 uM incubated for 6 days followed by subculturing in compound-free medium measured after 14 days by crystal violet staining method relative to control; type: functional; method in brief: as §3
A549 [16] = assay: Binding affinity to human TERT promoter DNA sequence in human A549 cells assessed as decrease in TERT mRNA expression after 24 hrs by semi-quantitative PCR analysis; type: cell-based
Method in brief: (§5)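 A549 cells (3.0×10^5) grown 24 h in RPMI 1640 + 10% FBS at 37 °C, 5% CO2, then exposed to compound for 24 h. Total RNA by Trizol, reverse transcribed, hTERT amplified with specific primers. Semi-quantitative and real-time SYBR Green PCR (45 cycles), standard-curve method, normalized to GAPDH. Three independent experiments.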

A549 [17] = assay: Binding affinity to human TERT promoter DNA sequence in human A549 cells assessed as decrease in TERT mRNA expression at 6 uM after 24 hrs by semi-quantitative PCR analysis relative to control; type: cell-based; design: scale not given: the % may be the effect or the level left; method in brief: as §5
A549 [18] = assay: Antiproliferative activity against human A549 cells assessed as decrease in population doubling at 0.8 uM after 78 days relative to control; type: functional; design: scale not given: the % may be the effect or the level left; method in brief: as §2
Homo sapiens [19] = species: Homo sapiens; assay: Binding affinity to human TERT1 5'-AAGGGGAGGGGCTGGGAGGGCCCGGA-3' DNA assessed as induction of intramoleculsr G-quadruplex formation after 10 hrs by PAGE analysis; method in brief: as §4
A549 [20] = assay: Binding affinity to human TERT promoter DNA sequence in human A549 cells assessed as telomere restriction fragment length at 0.8 uM after 78 days by TeloTAGGG-based chemiluminescence assay (reference value: 3.4 kb); type: cell-based; method in brief: as §1
Homo sapiens [21] = species: Homo sapiens; assay: Binding affinity to human TERT2 5'-GGGGGCTGGGCCGGGGACCCGGGAGGGGTCGGGACGGGGCGGGG-3' DNA assessed as induction of intermolecular G-quadruplex formation at 8 to 32 uM after 10 hrs by PAGE analysis; method in brief: as §4
A549 [22] = assay: Cytotoxicity against human A549 cells assessed as colony formation at 0.8 uM incubated for 6 days followed by subculturing in compound-free medium measured after 14 days by crystal violet staining method relative to control; type: functional; method in brief: as §3
[23] = Binding affinity to TSG4 primer DNA (unknown origin) assessed as inhibition of telomerase-mediated extension of primer […] by fluorescence-based TRAP assay
Method in brief: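 Cell-free TRAP. Compound preincubated with TSG4 primer in telomerase buffer (20 mM Tris-HCl pH 7.4, 1.5 mM MgCl2, 63 mM KCl, 1 mM EGTA, 200 µM dNTPs) at 37 °C for 2 h. Crude telomerase (50 ng) from telomerase-transfected HEK293T added, 30 °C for 30 min. Compound removed by phenol-chloroform, products ethanol-precipitated, PCR with FAM-tagged primer, 8% native PAGE, phosphoimaging. IC50 ± SD from three experiments.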

A549 [24] = assay: Binding affinity to human TERT promoter DNA sequence in human A549 cells assessed as telomere restriction fragment length at 0.4 uM after 30 days by TeloTAGGG-based chemiluminescence assay (reference value: 3.3 kb); type: cell-based; method in brief: as §1

O=C1c2ccc3c4ccc5c6c(ccc(c7ccc(c2c37)C(=O)N1CCN1CCCCC1)c64)C(=O)N(CCN1CCCCC1)C5=O
Activity (A549 [1]): 3.1 kilobase
Activity (A549 [2]): inactive
Activity (A549 [3]): Dose-dependent effect
Activity (A549 [4]): 3 kilobase
Activity (A549 [5]): 78%
Activity (Homo sapiens [6]): Dose-dependent effect
Activity (A549 [7]): 66%
Activity (A549 [8]): 96%
Activity (A549 [9]): 3.5 kilobase
Activity (A549 [10]): Dose-dependent effect
Activity (A549 [11]): 3.6 kilobase
Activity (A549 [12]): 89%
Activity (A549 [13]): inactive
Activity (A549 [14]): inactive
Activity (A549 [15]): 95%
Activity (A549 [16]): Dose-dependent effect
Activity (A549 [17]): 68%
Activity (A549 [18]): 20%
Activity (Homo sapiens [19]): Dose-dependent effect
Activity (A549 [20]): 2.7 kilobase
Activity (Homo sapiens [21]): Active
Activity (A549 [22]): 93%
IC50 [23]: 1.4 µM
inhibition [23]: Dose-dependent effect
Activity (A549 [24]): 3.3 kilobase
